Calls of active or inactive are those of the source. The rule behind the calls is not given here.
Legend:
[1] = biological target: T1, Amine oxidase [flavin-containing] A (Mus musculus, UniProt Q64133); assay: Inhibition of MAO A in mouse GL26 cells preincubated for 20 mins followed by 14C-labeled 5-hydroxytryptamine addition and measured after 20 mins by scintillation counter analysis; assay type: cell-based
T1 sequence (Q64133 whole entry): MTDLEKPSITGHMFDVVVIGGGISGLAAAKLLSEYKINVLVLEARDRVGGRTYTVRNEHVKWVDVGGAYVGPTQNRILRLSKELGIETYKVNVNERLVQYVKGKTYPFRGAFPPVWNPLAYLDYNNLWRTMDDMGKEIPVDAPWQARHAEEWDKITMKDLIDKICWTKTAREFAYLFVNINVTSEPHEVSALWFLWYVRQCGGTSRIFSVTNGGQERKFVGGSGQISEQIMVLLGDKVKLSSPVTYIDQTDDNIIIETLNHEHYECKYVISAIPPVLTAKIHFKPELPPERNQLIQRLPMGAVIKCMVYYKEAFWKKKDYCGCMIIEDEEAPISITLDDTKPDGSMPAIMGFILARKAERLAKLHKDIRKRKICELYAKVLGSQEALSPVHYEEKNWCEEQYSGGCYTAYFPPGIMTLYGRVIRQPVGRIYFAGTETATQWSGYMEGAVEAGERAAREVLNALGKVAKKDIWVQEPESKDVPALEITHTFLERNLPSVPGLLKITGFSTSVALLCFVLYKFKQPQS

[2] = biological target: Heat shock protein HSP 90-alpha (Homo sapiens, UniProt P07900); assay: Inhibition of human recombinant HSP90alpha preincubated for 30 mins followed by FITC-GM addition and mesured after 3 hrs by fluorescence polarization assay
[3] = Antiproliferative activity against mouse GL26 cells assessed as inhibition of cell growth measured after 48 hrs by MTT assay; assay type: functional, cell-based; settings: GL26, 48 h
Method in brief: (§1)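 Cells plated at 5×10³ per well 24 h before compound and grown in DMEM with 10% FBS at 37°C, 5% CO₂. After 48 h exposure, the medium was replaced with 0.5 mg/mL MTT for 3 h. Formazan was dissolved in DMSO and read at 570 nm.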

[4] = system: U-251; assay: Antiproliferative activity against human Temozolomide-resistant U-251 cells assessed as inhibition of cell growth measured after 48 hrs by MTT assay; assay type: functional, cell-based; settings: U-251, 48 h; method in brief: as §1
[5] = system: U-87 MG; assay: Antiproliferative activity against human U-87 MG cells assessed as inhibition of cell growth measured after 72 hrs by CCK8 method; assay type: functional, cell-based, U-87MG ATCC
Method in brief: (§2)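 Cell lines from ATCC or from patient surgical specimens (P1S, P3, P3R), kept in DMEM with 10% FBS and 1% penicillin/streptomycin at 37°C, 5% CO₂. P3R medium also held 50 μM TMZ. Cells were seeded at 2×10³/well 24 h before compound, then exposed 72 h.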

[6] = Antiproliferative activity against human U373 MG cells assessed as inhibition of cell growth measured after 72 hrs by CCK8 method; assay type: functional, cell-based, U-373MG ATCC; method in brief: as §2
[7] = system: LN-229; assay: Antiproliferative activity against human LN-229 cells assessed as inhibition of cell growth measured after 72 hrs by CCK8 method; assay type: functional, cell-based; settings: LN-229, 72 h; method in brief: as §2
[8] = system: A 172; assay: Antiproliferative activity against human A-172 cells assessed as inhibition of cell growth measured after 72 hrs by CCK8 method; assay type: functional, cell-based; settings: A 172, 72 h; method in brief: as §2
[9] = system: T98G; assay: Antiproliferative activity against human T98G cells assessed as inhibition of cell growth measured after 72 hrs by CCK8 method; assay type: functional, cell-based; method in brief: as §2
[10] = Antiproliferative activity against human patient-derived, TMZ-resistant and concurrent chemo-radiotherapy (CCRT)-resistant P1S cell assessed as inhibition of cell growth measured after 72 hrs by CCK8 method; assay type: functional, cell-based; method in brief: as §2
[11] = Antiproliferative activity against human patient-derived P3 cell assessed as inhibition of cell growth measured after 72 hrs by CCK8 method; assay type: functional, cell-based; method in brief: as §2
[12] = Antiproliferative activity against human patient-derived TMZ-resistant GBM cells with MGMT negative P3R cell assessed as inhibition of cell growth measured after 72 hrs by CCK8 method; assay type: functional, cell-based; method in brief: as §2
[13] = system: GL26; assay: Downregulation of HER2 expression in mouse GL26 cells incubated for 24 hrs by Western blot analysis; assay type: functional, cell-based; settings: dose 0.1-3 µM
[14] = system: GL26; assay: Downregulation of Akt phosphorylation expression at Ser 473 residues in mouse GL26 cells incubated for 24 hrs by Western blot analysis; assay type: functional, cell-based; settings: dose 0.1-3 µM
[15] = system: U-251; assay: Downregulation of HER2 expression in human Temozolomide-resistant U-251 cells incubated for 24 hrs by Western blot analysis; assay type: functional, cell-based; settings: dose 0.1-3 µM
[16] = system: U-251; assay: Downregulation of Akt phosphorylation expression at Ser 473 residues in human Temozolomide-resistant U-251 cells incubated for 24 hrs by Western blot analysis; assay type: functional, cell-based; settings: dose 0.1-3 µM
[17] = system: U-251; assay: Upregulation of HSP70 expression in human Temozolomide-resistant U-251 cells incubated for 24 hrs by Western blot analysis; assay type: functional, cell-based; settings: dose 0.1-3 µM
[18] = system: GL26; assay: Upregulation of HSP70 expression in mouse GL26 cells incubated for 24 hrs by Western blot analysis; assay type: functional, cell-based; settings: dose 0.1-3 µM
[19] = system: GL26; assay: Downregulation of IFN-gamma induced PD-L1 expression in mouse GL26 cells incubated for 24 hrs by flow cytometry analysis; assay type: functional, cell-based
Method in brief: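 GL26 cells at 3.6 × 10⁵ per well were treated at various concentrations with or without 10 ng/mL IFN-γ for 24 h. Cells were stained with goat anti-PD-L1 for 1 h in PBS/0.05% BSA, then FITC donkey anti-goat for 1 h, and read by flow cytometry. MFI was normalised to the secondary-antibody-only isotype control and expressed as an MFI ratio.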

[20] = system: HCT-116; assay: Downregulation of PD-L1 expression in human HCT-116 cells; assay type: functional, cell-based
Method in brief: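 HCT116 cells at 3 × 10⁵ per well were treated at various concentrations with or without 20 ng/mL IFN-γ for 48 h. Cells were stained with mouse anti-PD-L1 for 1 h in PBS/0.05% BSA, then FITC goat anti-mouse for 1 h. Surface FITC mean fluorescence intensity was measured by flow cytometry.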

[21] = Antitumor activity against mouse GL26 cells xenografted in C57BL/6J mouse model assessed as tumor growth inhibition at 25 mg/kg, ip administered daily for 3 days followed by every 3 days for 14 days by caliper method relative to control; assay type: functional; settings: GL26, 336 h, time 14 day, read-out: TGI
Method in brief: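 Male C57BL/6J mice aged 8-9 weeks received 2 × 10⁵ GL26 cells subcutaneously in the lower back. From day 9 after implantation, once tumours were palpable, 25 mg/kg was given i.p. daily for 3 days and then every 3 days over 14 days. Caliper volume was length × width² ÷ 2. TGI% was taken relative to the mean tumour size of the vehicle group.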

[22] = system: SF-268; assay: Growth inhibition of human SF-268 cells incubated for 48 hrs by SRB assay; assay type: functional
Method in brief: (§3)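 NCI-60 panel screen: cells seeded at 5000 to 40000 per well according to doubling time, 24 h before drug addition at various concentrations. A time-zero plate was TCA-fixed at drug addition. After 48 h drug exposure, growth was read by sulforhodamine B staining. Percent growth = [(Ti − Tz)/(C − Tz)] × 100, and GI50 is the concentration at which this equals 50.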

[23] = system: SF-295; assay: Growth inhibition of human SF-295 cells incubated for 48 hrs by SRB assay; assay type: functional; method in brief: as §3
[24] = system: SF-539; assay: Growth inhibition of human SF-539 cells incubated for 48 hrs by SRB assay; assay type: functional; method in brief: as §3
[25] = system: SNB-19; assay: Growth inhibition of human SNB-19 cells incubated for 48 hrs by SRB assay; assay type: functional; method in brief: as §3
[26] = system: SNB-75; assay: Growth inhibition of human SNB-75 cells incubated for 48 hrs by SRB assay; assay type: functional; method in brief: as §3
[27] = system: U-251; assay: Growth inhibition of human U-251 cells incubated for 48 hrs by SRB assay; assay type: functional; method in brief: as §3
[28] = system: K562; assay: Growth inhibition of human K562 cells incubated for 48 hrs by SRB assay; assay type: functional; method in brief: as §3
[29] = system: RPMI-8226; assay: Growth inhibition of human RPMI-8226 cells incubated for 48 hrs by SRB assay; assay type: functional; method in brief: as §3
[30] = system: A549; assay: Growth inhibition of human A549 cells incubated for 48 hrs by SRB assay; assay type: functional; method in brief: as §3
[31] = system: NCI-H460; assay: Growth inhibition of human NCI-H460 cells incubated for 48 hrs by SRB assay; assay type: functional; method in brief: as §3
[32] = system: NCI-H522; assay: Growth inhibition of human NCI-H522 cells incubated for 48 hrs by SRB assay; assay type: functional; method in brief: as §3
[33] = system: HCT-116; assay: Growth inhibition of human HCT-116 cells incubated for 48 hrs by SRB assay; assay type: functional; method in brief: as §3
[34] = system: SW-620; assay: Growth inhibition of human SW-620 cells incubated for 48 hrs by SRB assay; assay type: functional; method in brief: as §3
[35] = system: GL26; assay: Downregulation of Akt phosphorylation expression at Ser 473 residues in mouse GL26 cells at 0.1 to 3 uM incubated for 24 hrs by Western blot analysis; assay type: functional, cell-based; settings: dose 0.1-3 µM
Method in brief: (§4)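 GL26 and U251R cells were seeded at 3 × 10⁵ per well 24 h ahead, then treated in compound-containing medium for 24 h. Cells were washed twice in ice-cold PBS and lysed in RIPA buffer (150 mM NaCl, 1% Triton X-100, 0.5% deoxycholate, 0.1% SDS, 50 mM Tris pH 8.0) plus protease inhibitors. Lysate was cleared at 4°C, protein was quantified by BCA, and western blotting followed.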

[36] = system: U-251; assay: Downregulation of Akt phosphorylation expression at Ser 473 residues in human Temozolomide-resistant U-251 cells at 0.1 to 3 uM incubated for 24 hrs by Western blot analysis; assay type: functional, cell-based; settings: dose 0.1-3 µM; method in brief: as §4
[37] = system: GL26; assay: Downregulation of IFN-gamma induced PD-L1 expression in mouse GL26 cells at 20 uM incubated for 24 hrs by flow cytometry analysis; assay type: functional, cell-based
Method in brief: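 GL26 cells were seeded at 3.6 × 10⁵ per well and exposed to compound, with or without 10 ng/mL IFN-γ, for 24 h. Cells were stained with goat anti-PD-L1 for 1 h, then FITC donkey anti-goat for 1 h. Surface FITC was read by flow cytometry, and MFI was normalized to the secondary-only control as an MFI ratio.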

[38] = system: GL26; assay: Antitumor activity against mouse GL26 cells xenografted in C57BL/6J mouse model assessed as tumor growth inhibition at 10 mg/kg, ip administered daily for 14 days by caliper method; settings: time 14.0 day

Structure (SMILES): C#CCN(C)CCCOc1cc(N(C)C(=O)c2cc(C(C)C)c(O)cc2O)ccc1Cl
- IC50 [1]: > 10 µM

Structure (SMILES): C#CCN(C)CCCOc1cccc(NC(=O)c2cc(C(C)C)c(O)cc2O)c1Cl
- IC50 [1]: 2.36 µM

Structure (SMILES): C#CCN(C)CCCOc1ccc(N(CC)C(=O)c2cc(C(C)C)c(O)cc2O)cc1Cl
- IC50 [1]: 4.58 µM
- IC50 [2]: 0.016 µM
- IC50 [3]: 0.49 µM
- IC50 [4]: 0.26 µM
- IC50 [5]: 0.36 µM
- IC50 [6]: 0.89 µM
- IC50 [7]: 0.31 µM
- IC50 [8]: 0.89 µM
- IC50 [9]: 0.46 µM
- IC50 [10]: 0.68 µM
- IC50 [11]: 2.93 µM
- IC50 [12]: 1.45 µM
- Activity [13]: Dose-Dependent Effect
- Activity [14]: Dose-Dependent Effect
- Activity [15]: Dose-Dependent Effect
- Activity [16]: Dose-Dependent Effect
- Activity [17]: Dose-Dependent Effect
- Activity [18]: Dose-Dependent Effect
- Activity [19]: Dose-Dependent Effect
- Activity [20]: Active
- inhibition in vivo at 25 mg/kg [21]: 59.8%
- GI50 [22]: 1.43 µM
- GI50 [23]: 0.32 µM
- GI50 [24]: 0.31 µM
- GI50 [25]: 0.44 µM
- GI50 [26]: 0.86 µM
- GI50 [27]: 0.37 µM
- GI50 [28]: 0.07 µM
- GI50 [29]: 0.33 µM
- GI50 [30]: 0.14 µM
- GI50 [31]: 0.05 µM
- GI50 [32]: 0.07 µM
- GI50 [33]: 0.08 µM
- GI50 [34]: 0.24 µM

Structure (SMILES): C#CCN(C)CCCOc1cc(NC(=O)c2cc(C(C)C)c(O)cc2O)ccc1Cl
- IC50 [1]: 2.36 µM

Structure (SMILES): C#CCN(C)CCCOc1ccc(Cl)cc1Cl [CLORGILINE]
- IC50 [3]: > 100 µM
- Activity [35]: Active
- Activity [36]: Active
- Activity [37]: Active
- Activity [38]: inactive

Structure (SMILES): C#CCN(C)CCCOc1cc(N(CC)C(=O)c2cc(C(C)C)c(O)cc2O)ccc1Cl
- IC50 [1]: > 10 µM

Structure (SMILES): C#CCN(C)CCCOc1ccc(NC(=O)c2cc(C(C)C)c(O)cc2O)cc1Cl
- IC50 [1]: 0.11 µM
- IC50 [2]: > 10 µM
- IC50 [3]: > 10 µM
- IC50 [4]: > 10 µM

— ChEMBL document CHEMBL5370536, “Design, synthesis, and biological activity of dual monoamine oxidase A and heat shock protein 90 inhibitors, N-Methylpropargylamine-conjugated 4-isopropylresorcinol for glioblastoma” (Eur J Med Chem, 2023)
